Measurements published in the M2OR odorant receptor database.
Numbering of substitutions follows the chain as printed.

test system: T1, OR2G2 L167P R236G; conditions: stereoisomer not certain
T1 sequence (whole entry): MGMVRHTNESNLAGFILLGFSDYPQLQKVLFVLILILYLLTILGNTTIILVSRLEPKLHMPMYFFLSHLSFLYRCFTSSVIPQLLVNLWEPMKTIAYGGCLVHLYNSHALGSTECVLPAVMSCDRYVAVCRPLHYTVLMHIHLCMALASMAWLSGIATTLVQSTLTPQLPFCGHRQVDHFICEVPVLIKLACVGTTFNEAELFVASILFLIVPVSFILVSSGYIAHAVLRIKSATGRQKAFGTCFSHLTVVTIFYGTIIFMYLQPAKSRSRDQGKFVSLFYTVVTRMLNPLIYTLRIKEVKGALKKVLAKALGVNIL
Procedure, shortened: (§1)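 Values were gathered from published papers (main text and supplementary material), with extra details requested from the original authors when needed, and checked for typos and inconsistencies. Each receptor–molecule pair is called responsive (active) if the original authors judged the measured signal statistically different from baseline, and non-responsive (inactive) otherwise. Assay methods varied by source, often transient mammalian cell-line luciferase assays. Recorded details include cell line, G-protein, co-transfected protein and tags.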

Odorant receptor agonist call, inactive:
Cc1cnc(C)c(C)n1
CCC1OC(=O)C(O)=C1C (stereo unspecified)
CC1=C(O)C(=O)C(C)O1 (stereo unspecified)
CCC1OC(C)=C(O)C1=O (stereo unspecified)
CCCCCCC=CCCC=O
CC1=C(O)C(=O)OC1C (stereo unspecified)
CC1=NC(C)C(C)S1 (stereo unspecified)
CCCC(S)CCOC(C)=O (stereo unspecified)

target: T2, OR2G3 (Homo sapiens) (UniProt Q8NGZ4); conditions: stereoisomer not certain
T2 sequence (whole entry): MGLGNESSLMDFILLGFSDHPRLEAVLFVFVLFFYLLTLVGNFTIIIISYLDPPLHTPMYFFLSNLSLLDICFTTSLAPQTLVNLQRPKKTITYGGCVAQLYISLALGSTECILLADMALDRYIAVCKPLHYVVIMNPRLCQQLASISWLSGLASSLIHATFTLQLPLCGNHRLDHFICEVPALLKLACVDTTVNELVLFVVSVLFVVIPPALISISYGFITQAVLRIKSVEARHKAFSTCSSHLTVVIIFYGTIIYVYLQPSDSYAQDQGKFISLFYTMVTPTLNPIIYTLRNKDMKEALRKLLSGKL
Procedure, shortened: as §1

Odorant receptor agonist call, inactive:
Cc1cnc(C)c(C)n1
CCC1OC(=O)C(O)=C1C (stereo unspecified)
CC(CO)CS (stereo unspecified)
CC1=C(O)C(=O)C(C)O1 (stereo unspecified)
CC(=O)c1c(C)c([N+](=O)[O-])c(C(C)(C)C)c([N+](=O)[O-])c1C
CCC(S)C(C)CO (stereo unspecified)
CCC1OC(C)=C(O)C1=O (stereo unspecified)
CCCCCC(S)C(C)CO (stereo unspecified)
CCCCCC(=O)C(C)C(C)=O (stereo unspecified)
CCCCCCC=CCCC=O
CCCCC(S)C(C)CO (stereo unspecified)
CC1CCCCCCCCCCCCC(=O)C1 (stereo unspecified)
CC1=C(O)C(=O)OC1C (stereo unspecified)
CC1=NC(C)C(C)S1 (stereo unspecified)
CCCC(S)CCOC(C)=O (stereo unspecified)

test system: T3, OR2G3 I289V; conditions: stereoisomer not certain
T3 sequence (whole entry): T2 sequence (whole entry) with I289V
Procedure, shortened: as §1

Odorant receptor agonist call, inactive:
Cc1cnc(C)c(C)n1
CCC1OC(=O)C(O)=C1C (stereo unspecified)
CC1=C(O)C(=O)C(C)O1 (stereo unspecified)
CCC1OC(C)=C(O)C1=O (stereo unspecified)
CCCCCCC=CCCC=O
CC1=C(O)C(=O)OC1C (stereo unspecified)
CC1=NC(C)C(C)S1 (stereo unspecified)
CCCC(S)CCOC(C)=O (stereo unspecified)

target: T4, OR2G6 (Homo sapiens) (UniProt Q5TZ20); conditions: stereoisomer not certain
T4 sequence (whole entry): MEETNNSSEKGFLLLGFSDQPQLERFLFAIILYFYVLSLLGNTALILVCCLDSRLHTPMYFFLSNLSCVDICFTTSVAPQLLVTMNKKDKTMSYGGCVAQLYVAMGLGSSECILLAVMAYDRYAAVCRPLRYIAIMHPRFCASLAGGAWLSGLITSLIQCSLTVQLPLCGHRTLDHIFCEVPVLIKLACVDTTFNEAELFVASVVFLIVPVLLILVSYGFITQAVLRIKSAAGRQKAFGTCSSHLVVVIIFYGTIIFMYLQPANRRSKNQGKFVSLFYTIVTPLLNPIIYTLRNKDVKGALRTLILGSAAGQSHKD
Procedure, shortened: as §1

Odorant receptor agonist call, inactive:
Cc1cnc(C)c(C)n1
CCC1OC(=O)C(O)=C1C (stereo unspecified)
CC(CO)CS (stereo unspecified)
CC1=C(O)C(=O)C(C)O1 (stereo unspecified)
CC(=O)c1c(C)c([N+](=O)[O-])c(C(C)(C)C)c([N+](=O)[O-])c1C
CCC(S)C(C)CO (stereo unspecified)
CCC1OC(C)=C(O)C1=O (stereo unspecified)
CCCCCC(S)C(C)CO (stereo unspecified)
CCCCCC(=O)C(C)C(C)=O (stereo unspecified)
CCCCCCC=CCCC=O
CCCCC(S)C(C)CO (stereo unspecified)
CC1CCCCCCCCCCCCC(=O)C1 (stereo unspecified)
CC1=C(O)C(=O)OC1C (stereo unspecified)
CC1=NC(C)C(C)S1 (stereo unspecified)
CCCC(S)CCOC(C)=O (stereo unspecified)

target: T5, OR2H1 (Homo sapiens) (UniProt Q9GZK4); conditions: stereoisomer not certain
T5 sequence (whole entry): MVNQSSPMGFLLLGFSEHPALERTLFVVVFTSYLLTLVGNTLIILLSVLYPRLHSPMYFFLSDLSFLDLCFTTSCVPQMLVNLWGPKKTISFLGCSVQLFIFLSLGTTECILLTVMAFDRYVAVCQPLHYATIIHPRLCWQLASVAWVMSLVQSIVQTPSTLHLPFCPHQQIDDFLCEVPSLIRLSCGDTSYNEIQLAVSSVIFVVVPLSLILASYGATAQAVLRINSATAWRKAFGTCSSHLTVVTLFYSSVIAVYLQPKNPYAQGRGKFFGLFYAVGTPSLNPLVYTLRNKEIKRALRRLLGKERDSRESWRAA
Procedure, shortened: as §1

Odorant receptor agonist call, inactive:
Cc1cnc(C)c(C)n1
CCC1OC(=O)C(O)=C1C (stereo unspecified)
CC(CO)CS (stereo unspecified)
CC1=C(O)C(=O)C(C)O1 (stereo unspecified)
CC(=O)c1c(C)c([N+](=O)[O-])c(C(C)(C)C)c([N+](=O)[O-])c1C
CCC(S)C(C)CO (stereo unspecified)
CCC1OC(C)=C(O)C1=O (stereo unspecified)
CCCCCC(S)C(C)CO (stereo unspecified)
CCCCCC(=O)C(C)C(C)=O (stereo unspecified)
CCCCCCC=CCCC=O
CCCCC(S)C(C)CO (stereo unspecified)
CC1CCCCCCCCCCCCC(=O)C1 (stereo unspecified)
CC1=C(O)C(=O)OC1C (stereo unspecified)
CC1=NC(C)C(C)S1 (stereo unspecified)
CCCC(S)CCOC(C)=O (stereo unspecified)

target: T6, OR2H2 (Homo sapiens) (UniProt O95918); conditions: stereoisomer not certain
T6 sequence (whole entry): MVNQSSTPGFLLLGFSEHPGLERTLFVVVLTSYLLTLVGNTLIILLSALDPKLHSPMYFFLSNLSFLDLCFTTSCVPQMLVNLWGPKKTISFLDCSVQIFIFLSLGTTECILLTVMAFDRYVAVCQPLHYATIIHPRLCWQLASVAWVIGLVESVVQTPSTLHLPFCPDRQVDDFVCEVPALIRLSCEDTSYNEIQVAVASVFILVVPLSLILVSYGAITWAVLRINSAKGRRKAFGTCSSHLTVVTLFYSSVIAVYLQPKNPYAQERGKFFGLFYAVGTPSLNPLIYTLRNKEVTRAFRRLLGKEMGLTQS
Procedure, shortened: as §1

Odorant receptor agonist call, inactive:
Cc1cnc(C)c(C)n1
CCC1OC(=O)C(O)=C1C (stereo unspecified)
CC(CO)CS (stereo unspecified)
CC1=C(O)C(=O)C(C)O1 (stereo unspecified)
CC(=O)c1c(C)c([N+](=O)[O-])c(C(C)(C)C)c([N+](=O)[O-])c1C
CCC(S)C(C)CO (stereo unspecified)
CCC1OC(C)=C(O)C1=O (stereo unspecified)
CCCCCC(S)C(C)CO (stereo unspecified)
CCCCCC(=O)C(C)C(C)=O (stereo unspecified)
CCCCCCC=CCCC=O
CCCCC(S)C(C)CO (stereo unspecified)
CC1CCCCCCCCCCCCC(=O)C1 (stereo unspecified)
CC1=C(O)C(=O)OC1C (stereo unspecified)
CC1=NC(C)C(C)S1 (stereo unspecified)
CCCC(S)CCOC(C)=O (stereo unspecified)
